Format in all cases: functional
In experiment [1] the test system is Culex pipiens pallens. Put plainly: Insecticidal activity against Culex pipiens pallens (mosquito) fourth-instar larvae assessed as larvicidal activity at 2 mg/L measured 3 days post dose. Summed up: (§1)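 Mosquito larvicidal test: compounds were dissolved in acetone and diluted with distilled water to the test concentrations.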
Experiment [2] concerns Culex pipiens pallens. Put plainly: Insecticidal activity against Culex pipiens pallens (mosquito) fourth-instar larvae assessed as larvicidal activity at 1 mg/L measured 3 days post dose. Summed up:
as §1

In experiment [3] the test system is Mythimna separata. Put plainly: Insecticidal activity against Mythimna separata (Oriental armyworm) fourth-instar larvae infected Zea mays leaves assessed as larvicidal activity at 10 mg/L measured 2 days post dose. The gist of the method: (§2)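 Foliar application test: individual corn (Tangyu 10) leaves were placed on moistened filter paper in Petri dishes.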

In experiment [4] the test system is Mythimna separata. The experiment is described as follows: Insecticidal activity against Mythimna separata (Oriental armyworm) fourth-instar larvae infected Zea mays leaves assessed as larvicidal activity at 20 mg/L measured 2 days post dose. The gist of the method:
as §2

Experiment [5] has as its system Mythimna separata. The experiment is described as follows: Insecticidal activity against Mythimna separata (Oriental armyworm) fourth-instar larvae infected Zea mays leaves assessed as larvicidal activity at 50 mg/L measured 2 days post dose. Summed up: as §2
The subject of experiment [6] is Mythimna separata. Put plainly: Insecticidal activity against Mythimna separata (Oriental armyworm) fourth-instar larvae infected Zea mays leaves assessed as larvicidal activity at 100 mg/L measured 2 days post dose. The gist of the method: as §2
Experiment [7] concerns Mythimna separata. Put plainly: Insecticidal activity against Mythimna separata (Oriental armyworm) fourth-instar larvae infected Zea mays leaves assessed as larvicidal activity at 200 mg/L measured 2 days post dose. The gist of the method:
as §2

In experiment [8] the test system is Mythimna separata. The experiment is described as follows: Insecticidal activity against Mythimna separata (Oriental armyworm) fourth-instar larvae infected Zea mays leaves assessed as larvicidal activity at 5 mg/L measured 2 days post dose. Summed up:
as §2

For experiment [9], the system named is Plutella xylostella. Put plainly: Insecticidal activity against Plutella xylostella (diamondback moth) s-instar larvae infected in fresh cabbage leaves assessed as larvicidal activity at 20 mg/L measured 2 days post dose. The gist of the method:
(§3)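 Leaf-dip (spray) test: a 200 mg/L stock in DMF was diluted with distilled water. Cabbage leaf disks (6 × 2 cm) were sprayed for 3 s, dried, and placed individually in glass tubes. Each disk received 30 second-instar larvae. Mortality was scored at 2 days; triplicate.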

Experiment [10] has as its system Plutella xylostella. Put plainly: Insecticidal activity against Plutella xylostella (diamondback moth) s-instar larvae infected in fresh cabbage leaves assessed as larvicidal activity at 1 mg/L measured 2 days post dose. The gist of the method: as §3

As to `CNC(=O)c1cc(Cl)cc(C)c1NC(=S)NC(=O)c1cc(Cl)nn1-c1ncccc1Cl`, the Activity turned out to be 70% in the experiment with Culex pipiens pallens [1]; 30% with Culex pipiens pallens [2]; 40% in the experiment on Mythimna separata [3]; 100% in the experiment on Mythimna separata [4]; 100% in the experiment on Mythimna separata [5]; 100% with Mythimna separata [6]. Also, the Activity with Mythimna separata [7] is recorded as 100%.
For `Cc1cc(Cl)cc(C(=O)NC(C)C)c1NC(=O)NC(=O)c1cc(C(F)(F)F)nn1-c1ncccc1Cl`, the Activity in the experiment with Mythimna separata [7] came out at 70%.
Regarding `Cc1cccc(C(=O)NC(C)C)c1NC(=S)NC(=O)c1cc(Cl)nn1-c1ncccc1Cl`, the Activity in the experiment with Culex pipiens pallens [1] stood at 20%; with Mythimna separata [8] it was 0%; with Mythimna separata [3], 100%; in the experiment on Mythimna separata [4] it was 100%; with Mythimna separata [5] it was 100%; with Mythimna separata [6], 100%. Further, the Activity in the experiment on Mythimna separata [7] is 100%.
`Cc1cc(Cl)cc(C(=O)NC2CCCCC2)c1NC(=O)NC(=O)c1cc(C(F)(F)F)nn1-c1ncccc1Cl`: the Activity in the experiment with Mythimna separata [7] was 0%.
Still for that read-out and setting: to `O=C(NC(=O)c1cc(C(F)(F)F)nn1-c1ncccc1Cl)Nc1ccc(Cl)cc1C(=O)NC1CC1` belongs 30%; to `CCCNC(=O)c1cc(Cl)ccc1NC(=O)NC(=O)c1cc(C(F)(F)F)nn1-c1ncccc1Cl`, 0%.
For `CNC(=O)c1cc(Cl)cc(C)c1NC(=S)NC(=O)c1cc(Br)nn1-c1ncccc1Cl`, the Activity with Culex pipiens pallens [1] was 60%; in the experiment with Culex pipiens pallens [2], 20%; in the experiment with Mythimna separata [8], 50%; in the experiment with Mythimna separata [3] it was 100%; in the experiment with Mythimna separata [4] it was 100%; with Mythimna separata [5], 100%. In addition, the Activity in the experiment on Mythimna separata [6] and in the experiment with Mythimna separata [7] was 100% each time.
For `Cc1cc(Br)cc(C(=O)NC2CC2)c1NC(=O)NC(=O)c1cc(C(F)(F)F)nn1-c1ncccc1Cl`, the Activity was found to be 0% in the experiment with Mythimna separata [6] and 100% with Mythimna separata [7].
With `Cc1cc(Cl)cc(C(=O)NC2CCCCC2)c1NC(=S)NC(=O)c1cc(Br)nn1-c1ncccc1Cl`, the Activity in the experiment on Culex pipiens pallens [1] is given as 40%; in the experiment on Mythimna separata [7], 0%.
As for `CCCNC(=O)c1cccc(C)c1NC(=O)NC(=O)c1cc(C(F)(F)F)nn1-c1ncccc1Cl`, the Activity in the experiment with Mythimna separata [7] is on record as 60%.
Consider `Cc1cccc(C(=O)NCCC(C)C)c1NC(=S)NC(=O)c1cc(Br)nn1-c1ncccc1Cl`, for which the Activity in the experiment on Culex pipiens pallens [1] is recorded as 20%; in the experiment with Mythimna separata [6] it was 30%; with Mythimna separata [7], 100%.
For `Cc1cc(Cl)cc(C(=O)NC2CCCCC2)c1NC(=S)NC(=O)c1cc(C(F)(F)F)nn1-c1ncccc1Cl`, the Activity in the experiment on Plutella xylostella [9] is recorded as 30%; in the experiment on Mythimna separata [7] it was 40%; in the experiment with Plutella xylostella [10], 0%.
In the case of `Cc1cc(Cl)cc(C(=O)NC(C)(C)C)c1NC(=O)NC(=O)c1cc(C(F)(F)F)nn1-c1ncccc1Cl`, the Activity in the experiment with Mythimna separata [7] is on record as 60%.
For the compound `CNC(=O)c1cc(Cl)cc(C)c1NC(=O)NC(=O)c1cc(C(F)(F)F)nn1-c1ncccc1Cl`, the values for the Activity in the experiment with Mythimna separata [6] and in the experiment on Mythimna separata [7] were 20% and 100%, respectively.
Regarding `Cc1cccc(C(=O)NCCC(C)C)c1NC(=S)NC(=O)c1cc(Cl)nn1-c1ncccc1Cl`, the Activity stood at 10% in the experiment with Culex pipiens pallens [1] and 60% in the experiment on Mythimna separata [7].
In the case of `CCCCNC(=O)c1cc(Cl)cc(C)c1NC(=O)NC(=O)c1cc(C(F)(F)F)nn1-c1ncccc1Cl`, the Activity in the experiment with Mythimna separata [7] was 40%.
Consider `Cc1cc(Cl)cc(C(=O)NC2CC2)c1NC(=O)NC(=O)c1cc(C(F)(F)F)nn1-c1ncccc1Cl`, for which the Activity in the experiment with Mythimna separata [7] is reported as 20%.
`Cc1cccc(C(=O)NC2CC2)c1NC(=O)NC(=O)c1cc(C(F)(F)F)nn1-c1ncccc1Cl`: the values for the Activity with Mythimna separata [6] and in the experiment with Mythimna separata [7] were 80% and 100%, respectively.

The record behind these values is ChEMBL document CHEMBL3046803, “Synthesis and insecticidal activities of novel anthranilic diamides containing acylthiourea and acylurea” (2012).
